Reference: ChEMBL document CHEMBL4689842, “EUbOPEN Chemogenomics Library wave 1” (2021)

System: U2OS
Experiment: Multiplex assay against U2OS
Type: toxicity, cell-based
Settings: human
In short: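 Values for tubulin, mitochondrial-mass and membrane-permeability phenotypes are per cents of cells with healthy nuclei. These cells were identified by CellPathfinder machine-learning gating of live cells that had been stained at seeding with Hoechst33342, BioTracker Green Microtubule Cytoskeleton Dye, MitoTracker Red and Annexin V Alexa Fluor 680 and imaged on a CQ1 microscope at 37°C and 5% CO2 after compound addition. The gating first set Hoechst high-intensity objects apart from normal cells, then split normal cells into healthy, pyknosed or fragmented nuclei, and pyknosed cells into mitotic or apoptotic.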

[1] = 12 h, 1 µM, compound concentration 1 uM, replicate 1
[2] = 12 h, 1 µM, compound concentration 1 uM, replicate 2
[3] = 12 h, 10 µM, compound concentration 10 uM, replicate 1
[4] = 12 h, 10 µM, compound concentration 10 uM, replicate 2
[5] = 24 h, 1 µM, compound concentration 1 uM, replicate 1
[6] = 24 h, 1 µM, compound concentration 1 uM, replicate 2
[7] = 24 h, 10 µM, compound concentration 10 uM, replicate 1
[8] = 24 h, 10 µM, compound concentration 10 uM, replicate 2
[9] = 48 h, 1 µM, compound concentration 1 uM, replicate 1
[10] = 48 h, 1 µM, compound concentration 1 uM, replicate 2
[11] = 48 h, 10 µM, compound concentration 10 uM, replicate 1
[12] = 48 h, 10 µM, compound concentration 10 uM, replicate 2

CCCS(=O)(=O)c1nc(NC2CC2)cc(-c2ccc3c(ccn3C3CC(C)(C)NC(C)(C)C3)c2)n1
Population Apoptotic (%) [1]: 39% | Population Fragmented Nuclei (%) [1]: 16% | Population Healthy Nuclei (%) [1]: 62% | Population Hoechst High Intensity Objects (%) [1]: 6% | Population Membrane Permeable-Phenotype (%) [1]: 8% | Population Mitochondria Different-Phenotype (%) [1]: 30% | Population Mitotic Cells (%) [1]: 60% | Population Normal (%) [1]: 93% | Population Pyknosed Nuclei (%) [1]: 21% | Population Tubulin-Different-Phenotype (%) [1]: 24% | Total Cell Count [1]: 588 | Population Apoptotic (%) [2]: 38% | Population Fragmented Nuclei (%) [2]: 14% | Population Healthy Nuclei (%) [2]: 71% | Population Hoechst High Intensity Objects (%) [2]: 5% | Population Membrane Permeable-Phenotype (%) [2]: 5% | Population Mitochondria Different-Phenotype (%) [2]: 41% | Population Mitotic Cells (%) [2]: 61% | Population Normal (%) [2]: 94% | Population Pyknosed Nuclei (%) [2]: 13% | Population Tubulin-Different-Phenotype (%) [2]: 29% | Total Cell Count [2]: 1044 | Population Apoptotic (%) [3]: 86% | Population Fragmented Nuclei (%) [3]: 83% | Population Healthy Nuclei (%) [3]: 0% | Population Hoechst High Intensity Objects (%) [3]: 6% | Population Membrane Permeable-Phenotype (%) [3]: 0% | Population Mitochondria Different-Phenotype (%) [3]: 0% | Population Mitotic Cells (%) [3]: 13% | Population Normal (%) [3]: 93% | Population Pyknosed Nuclei (%) [3]: 16% | Population Tubulin-Different-Phenotype (%) [3]: 0% | Total Cell Count [3]: 142 | Population Apoptotic (%) [4]: 92% | Population Fragmented Nuclei (%) [4]: 75% | Population Healthy Nuclei (%) [4]: 4% | Population Hoechst High Intensity Objects (%) [4]: 7% | Population Membrane Permeable-Phenotype (%) [4]: 100% | Population Mitochondria Different-Phenotype (%) [4]: 38% | Population Mitotic Cells (%) [4]: 7% | Population Normal (%) [4]: 92% | Population Pyknosed Nuclei (%) [4]: 19% | Population Tubulin-Different-Phenotype (%) [4]: 84% | Total Cell Count [4]: 101 | Population Apoptotic (%) [5]: 50% | Population Fragmented Nuclei (%) [5]: 16% | Population Healthy Nuclei (%) [5]: 67% | Population Hoechst High Intensity Objects (%) [5]: 10% | Population Membrane Permeable-Phenotype (%) [5]: 5% | Population Mitotic Cells (%) [5]: 50% | Population Normal (%) [5]: 89% | Population Pyknosed Nuclei (%) [5]: 16% | Population Tubulin-Different-Phenotype (%) [5]: 9% | Total Cell Count [5]: 749 | Population Apoptotic (%) [6]: 22% | Population Fragmented Nuclei (%) [6]: 15% | Population Healthy Nuclei (%) [6]: 66% | Population Hoechst High Intensity Objects (%) [6]: 5% | Population Membrane Permeable-Phenotype (%) [6]: 10% | Population Mitochondria Different-Phenotype (%) [6]: 21% | Population Mitotic Cells (%) [6]: 77% | Population Normal (%) [6]: 94% | Population Pyknosed Nuclei (%) [6]: 18% | Population Tubulin-Different-Phenotype (%) [6]: 29% | Total Cell Count [6]: 1113 | Population Apoptotic (%) [7]: 86% | Population Fragmented Nuclei (%) [7]: 80% | Population Healthy Nuclei (%) [7]: 0% | Population Hoechst High Intensity Objects (%) [7]: 6% | Population Membrane Permeable-Phenotype (%) [7]: 100% | Population Mitochondria Different-Phenotype (%) [7]: 25% | Population Mitotic Cells (%) [7]: 13% | Population Normal (%) [7]: 93% | Population Pyknosed Nuclei (%) [7]: 18% | Population Tubulin-Different-Phenotype (%) [7]: 100% | Total Cell Count [7]: 151 | Population Apoptotic (%) [8]: 90% | Population Fragmented Nuclei (%) [8]: 73% | Population Healthy Nuclei (%) [8]: 10% | Population Hoechst High Intensity Objects (%) [8]: 7% | Population Membrane Permeable-Phenotype (%) [8]: 96% | Population Mitochondria Different-Phenotype (%) [8]: 75% | Population Mitotic Cells (%) [8]: 10% | Population Normal (%) [8]: 92% | Population Pyknosed Nuclei (%) [8]: 15% | Population Tubulin-Different-Phenotype (%) [8]: 96% | Total Cell Count [8]: 104 | Population Apoptotic (%) [9]: 37% | Population Fragmented Nuclei (%) [9]: 16% | Population Healthy Nuclei (%) [9]: 69% | Population Hoechst High Intensity Objects (%) [9]: 6% | Population Membrane Permeable-Phenotype (%) [9]: 5% | Population Mitochondria Different-Phenotype (%) [9]: 15% | Population Mitotic Cells (%) [9]: 62% | Population Normal (%) [9]: 93% | Population Pyknosed Nuclei (%) [9]: 14% | Population Tubulin-Different-Phenotype (%) [9]: 14% | Total Cell Count [9]: 831 | Population Apoptotic (%) [10]: 58% | Population Fragmented Nuclei (%) [10]: 11% | Population Healthy Nuclei (%) [10]: 68% | Population Hoechst High Intensity Objects (%) [10]: 8% | Population Membrane Permeable-Phenotype (%) [10]: 24% | Population Mitochondria Different-Phenotype (%) [10]: 17% | Population Mitotic Cells (%) [10]: 41% | Population Normal (%) [10]: 91% | Population Pyknosed Nuclei (%) [10]: 20% | Population Tubulin-Different-Phenotype (%) [10]: 23% | Total Cell Count [10]: 1197 | Population Apoptotic (%) [11]: 90% | Population Fragmented Nuclei (%) [11]: 81% | Population Healthy Nuclei (%) [11]: 1% | Population Hoechst High Intensity Objects (%) [11]: 7% | Population Membrane Permeable-Phenotype (%) [11]: 100% | Population Mitochondria Different-Phenotype (%) [11]: 37% | Population Mitotic Cells (%) [11]: 9% | Population Normal (%) [11]: 92% | Population Pyknosed Nuclei (%) [11]: 16% | Population Tubulin-Different-Phenotype (%) [11]: 75% | Total Cell Count [11]: 198 | Population Apoptotic (%) [12]: 80% | Population Fragmented Nuclei (%) [12]: 73% | Population Healthy Nuclei (%) [12]: 15% | Population Hoechst High Intensity Objects (%) [12]: 8% | Population Membrane Permeable-Phenotype (%) [12]: 97% | Population Mitochondria Different-Phenotype (%) [12]: 81% | Population Mitotic Cells (%) [12]: 19% | Population Normal (%) [12]: 91% | Population Pyknosed Nuclei (%) [12]: 10% | Population Tubulin-Different-Phenotype (%) [12]: 94% | Total Cell Count [12]: 131
